Here are results for eight molecules from ChEMBL document CHEMBL1221356, “Synthesis and evaluation of antimigratory and antiproliferative activities of lipid-linked [13]-macro-dilactones” (Bioorg Med Chem Lett, 2010).

Data set [1] relates to BT-20. Description: Antimigratory activity against human BT20 cells assessed as mean rate of migration after 48 hrs by wound closure assay. It is filed as functional. The method, boiled down:
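Kinetic wound-closure assay in confluent BT-20 monolayers grown in MEM with 10% FBS, wounded 30 min after addition of a range of concentrations or DMSO. Wound area measured from digital images at 3–72 h post-wounding.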

Data set [2] deals with BT-20. The data set can be described thus: Antiproliferative activity against human BT20 cells assessed as reduction in cell number after 48 hrs by […] assay. It is filed as functional. The settings on record: for MIC: Homo sapiens, 48 h. The gist of the method:
(§1)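 BT-20 cells, 5,000/well, grown 24 h at 37 °C, 5% CO2 before treatment with a range of concentrations or 1% DMSO for 48 h. Cell number by WST-8 tetrazolium absorbance at 450 nm after 3 h, versus an initial plate read at time of dosing. Four wells per experiment, three independent experiments. IC50 fitted from 48 h mean cell numbers. MIC is significant reduction versus control (t-test).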

Data set [3] has as its system MDCK. Description: Antimigratory activity against MDCK cells assessed as mean rate of migration by wound closure assay. The class given is functional, cell-based. The settings on record: Canis lupus familiaris. The method, boiled down:
(§2)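 Screening scratch-wound assay on confluent monolayers in 24-well plates. Medium changed to fresh medium with 100 µM compound or 1% DMSO; wounds of 0.5–1.0 mm2 scraped with a micropipet tip 30 min later. Scored closed/open by inverted microscopy every 12 h for 72 h; antimigratory if wound remained open after DMSO controls closed. Trypan blue exclusion at end. Culture at 37 °C, 5% CO2.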

The subject of data set [4] is BT-20. Description: Activity against human BT20 cells by trypan blue exclusion assay.
The subject of data set [5] is BT-20. Description: Antiproliferative activity against human BT20 cells assessed as after 48 hrs by […]. The settings on record: BT-20, 48 h. The class given is functional, cell-based. The gist of the method: as §1
Data set [6] concerns MDA-MB-435. Description: Antimigratory activity against human MDA-MB-435 cells assessed as mean rate of migration by wound closure assay. The class given is functional, cell-based. The method, boiled down:
as §2

Data set [7] concerns T47D. Description: Antimigratory activity against human T47D cells assessed as mean rate of migration by wound closure assay. It is filed as functional, cell-based. The gist of the method:
as §2

Data set [8] is described as follows: Therapeutic index, ratio of MLC for humanBT20 cells to MIC for BT20 cells. The class given is cell-based, BT-20. The settings on record: human, read-out: TI.

≈ marks a conversion by molar mass, not a printed value. Calls of active or inactive are those of the source. The calls are words filed in the database; no cut-off is given here.

In general, MIC refers to the lowest concentration found to suppress growth. The IC50 is the midpoint of a concentration-inhibition curve. For `CCCCCCCCO[C@H]1O[C@@H]2COC(=O)CC/C=C/CCC(=O)O[C@H]2[C@H](OC)[C@H]1OC`, the MIC in data set [1] stood at 75 µM (≈ 34.2 µg/mL); in data set [2] it was 50 µM (≈ 22.8 µg/mL). Also, the values for the MLC in data set [2] and in data set [4] were 300 µM (≈ 137 µg/mL) and 125 µM (≈ 57.1 µg/mL), respectively. Moreover, the outcome in data set [3] and in data set [6] was Active. The IC50 in data set [5] is 91.4 µM. Moreover, the outcome in data set [7] was inactive. Also, the selectivity ratio in data set [8] is 6.

In the case of `CCCCCCCCO[C@H]1O[C@H](CO)[C@@H](O)[C@H](OCc2ccccc2)[C@H]1OCc1ccccc1`, in data set [2], the MLC turned out to be 75 µM (≈ 35.4 µg/mL) and the MIC was determined as 25 µM (≈ 11.8 µg/mL). The 50% inhibitory concentration (IC50) in data set [5] worked out at 52.9 µM. The selectivity ratio in data set [8] was found to be 3.

As to `CCCCCCCCO[C@H]1O[C@@H]2COC(=O)CC/C=C/CCC(=O)O[C@H]2[C@H](OCc2ccccc2)[C@H]1OCc1ccccc1`, in data set [2], the MLC was determined as 300 µM (≈ 183 µg/mL) and the minimum inhibitory concentration (MIC) came out at 10 µM (≈ 6.09 µg/mL). For the same molecule, the outcome in data set [3] was Active. For the same molecule, the IC50 in data set [5] was 85.1 µM. Also, the result in data set [6] was Active. In addition, in data set [7], the result was inactive. Moreover, the selectivity ratio in data set [8] worked out at 30.

Turning to `CCCCCCCCO[C@H]1O[C@@H]2COC(c3ccccc3)O[C@H]2[C@H](O)[C@H]1O` (stereo partly specified), in data set [2], the MLC is 75 µM (≈ 28.5 µg/mL) and the MIC is 10 µM (≈ 3.8 µg/mL). For the same molecule, the outcome in data set [3] was Active. In addition, the half-inhibitory concentration (IC50) in data set [5] was 47.1 µM. In addition, the outcome in data set [6] was Active. In data set [7], the outcome was inactive. The selectivity ratio in data set [8] came out at 7.5.

On to `CCCCCCCCO[C@@H]1O[C@H](CO)[C@@H](O)[C@H](OCc2ccccc2)[C@H]1OCc1ccccc1`, for which, in data set [2], the MLC was 100 µM (≈ 47.3 µg/mL) and the MIC came out at 25 µM (≈ 11.8 µg/mL). The IC50 in data set [5] was determined as 61.1 µM. Besides, the selectivity ratio in data set [8] is 4.

Regarding `CCCCCCCCO[C@H]1O[C@@H]2COC(=O)CC[C@H]3O[C@@H]3CCC(=O)O[C@H]2[C@H](O)[C@H]1O`, the MIC in data set [1] and in data set [2] was 50 µM (≈ 22.2 µg/mL) in each case. Also, the MLC in data set [2] is more than 300 µM; in data set [4], 125 µM (≈ 55.6 µg/mL). Moreover, the outcome in data set [3] and in data set [6] was Active. For the same molecule, the half-inhibitory concentration (IC50) in data set [5] was 107 µM. Moreover, the result in data set [7] was inactive. The selectivity ratio in data set [8] was more than 6.

Turning to `CCCCCCCCO[C@H]1O[C@@H]2COC(=O)CCCCCCC(=O)O[C@H]2[C@H](O)[C@H]1O`, the MIC in data set [1] is 50 µM (≈ 21.5 µg/mL); in data set [2] it was 10 µM (≈ 4.31 µg/mL). Also, the MLC turned out to be 50 µM (≈ 21.5 µg/mL) in data set [2] and 75 µM (≈ 32.3 µg/mL) in data set [4]. The outcome in data set [3] and in data set [6] was Active. In data set [5], the IC50 amounted to 38.1 µM. Moreover, in data set [7], the result was inactive. Besides, in data set [8], the selectivity ratio was determined as 5.

`CCCCCCCCO[C@@H]1O[C@@H]2COC(c3ccccc3)O[C@H]2[C@H](O)[C@H]1O` (stereo partly specified): the MLC in data set [2] was 300 µM (≈ 114 µg/mL). In addition, the MIC in data set [2] was 50 µM (≈ 19 µg/mL). The outcome in data set [3] and in data set [6] was Active. For the same molecule, the IC50 in data set [5] amounted to 72.1 µM. For the same molecule, in data set [7], the result was inactive. Further, in data set [8], the selectivity ratio came to 6.
